Assay results published in PMC8688301 (Environment international, 2021).
Read-outs that look alike come from different tables or passages of the source.

Columns and labels:
[1] = In vitro microsomal incubation, human liver microsomes; settings: for share of the total TTBP-TAZ metabolite concentrations: metabolite formed from TTBP-TAZ in liver microsome incubations, target screening; for formation of 2,4,6-TBP as a result of biotransformation: human liver microsomes
[2] = animal studies; ref Mörck et al., 2003; cited from earlier work
[3] = In vitro microsomal incubation, rat liver microsomes; settings: for formation of 2,4,6-TBP as a result of biotransformation: rat liver microsomes
[4] = Relative body, liver and thyroid weights of exposed rats; type: in vivo, Sprague-Dawley rat; settings: 250 mg/kg bw/day by gavage, 7 days, vs control (Table S2)
TSH = test: Hepatic mRNA expression; type: in vivo, Sprague-Dawley rat; settings: rat liver; 250 mg/kg bw/day by gavage, 7 days; vs control
Method in brief: (§1)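 Male Sprague-Dawley rats (4 weeks old, 7-day quarantine) were randomised to a corn-oil control or test compound at 250 mg/kg bw/day in corn oil by oral gavage for 7 days, n = 5 per group. Liver was taken at sacrifice. mRNA was measured by quantitative real-time PCR, normalised to β2 microglobulin (B2m), with relative expression by 2−ΔΔCt. Mean ± SE reported; significance at p 0.05.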

THRβ = test: Hepatic mRNA expression; type: in vivo, Sprague-Dawley rat; settings: rat liver; 250 mg/kg bw/day by gavage, 7 days; vs control
Method in brief: as §1

RXRα = test: Hepatic mRNA expression; type: in vivo, Sprague-Dawley rat; settings: rat liver; 250 mg/kg bw/day by gavage, 7 days; vs control
Method in brief: as §1

RXRβ = test: Hepatic mRNA expression; type: in vivo, Sprague-Dawley rat; settings: rat liver; 250 mg/kg bw/day by gavage, 7 days; vs control
Method in brief: as §1

RXRγ = test: Hepatic mRNA expression; type: in vivo, Sprague-Dawley rat; settings: rat liver; 250 mg/kg bw/day by gavage, 7 days; vs control
Method in brief: as §1

PPARδ = test: Hepatic mRNA expression; type: in vivo, Sprague-Dawley rat; settings: rat liver; 250 mg/kg bw/day by gavage, 7 days; vs control
Method in brief: as §1

PPARγ = test: Hepatic mRNA expression; type: in vivo, Sprague-Dawley rat; settings: rat liver; 250 mg/kg bw/day by gavage, 7 days; vs control
Method in brief: as §1

LXR = test: Hepatic mRNA expression; type: in vivo, Sprague-Dawley rat; settings: rat liver; 250 mg/kg bw/day by gavage, 7 days; vs control
Method in brief: as §1

PXR = test: Hepatic mRNA expression; type: in vivo, Sprague-Dawley rat
HOMX1 = test: Hepatic mRNA expression; type: in vivo, Sprague-Dawley rat; settings: rat liver; 250 mg/kg bw/day by gavage, 7 days; vs control
Method in brief: as §1

SOD1 = test: Hepatic mRNA expression; type: in vivo, Sprague-Dawley rat; settings: rat liver; 250 mg/kg bw/day by gavage, 7 days; vs control
Method in brief: as §1

CAT = test: Hepatic mRNA expression; type: in vivo, Sprague-Dawley rat; settings: rat liver; 250 mg/kg bw/day by gavage, 7 days; vs control
Method in brief: as §1

VEGF = test: Hepatic mRNA expression; type: in vivo, Sprague-Dawley rat; settings: rat liver; 250 mg/kg bw/day by gavage, 7 days; vs control
Method in brief: as §1

HIF1α = test: Hepatic mRNA expression; type: in vivo, Sprague-Dawley rat; settings: rat liver; 250 mg/kg bw/day by gavage, 7 days; vs control
Method in brief: as §1

INFγ = test: Hepatic mRNA expression; type: in vivo, Sprague-Dawley rat; settings: rat liver; 250 mg/kg bw/day by gavage, 7 days; vs control
Method in brief: as §1

TNFα = test: Hepatic mRNA expression; type: in vivo, Sprague-Dawley rat; settings: rat liver; 250 mg/kg bw/day by gavage, 7 days; vs control
Method in brief: as §1

IL-6 = test: Hepatic mRNA expression; type: in vivo, Sprague-Dawley rat; settings: rat liver; 250 mg/kg bw/day by gavage, 7 days; vs control
Method in brief: as §1

PLIN = test: Hepatic mRNA expression; type: in vivo, Sprague-Dawley rat; settings: rat liver; 250 mg/kg bw/day by gavage, 7 days; vs control
ANGPTL4 = test: Hepatic mRNA expression; type: in vivo, Sprague-Dawley rat; settings: rat liver; 250 mg/kg bw/day by gavage, 7 days; vs control
Method in brief: as §1

LPL = test: Hepatic mRNA expression; type: in vivo, Sprague-Dawley rat; settings: rat liver; 250 mg/kg bw/day by gavage, 7 days; vs control
Method in brief: as §1

[5] = human; for share of the total TTBP-TAZ metabolite concentrations: 2 h
[6] = Occurrence of TTBP-TAZ and 2,4,6-TBP in blood and liver of orally exposed rats; parameters: species or system Sprague-Dawley rat; settings: in vivo, 250 mg/kg/day
TG = test: Hepatic mRNA expression; type: in vivo, Sprague-Dawley rat; settings: rat liver; 250 mg/kg bw/day by gavage, 7 days; vs control
Method in brief: as §1

AhR = test: Hepatic mRNA expression; type: in vivo, Sprague-Dawley rat; settings: rat liver; 250 mg/kg bw/day by gavage, 7 days; vs control
Method in brief: as §1

AOX1 = test: Hepatic mRNA expression; type: in vivo, Sprague-Dawley rat; settings: rat liver; 250 mg/kg bw/day by gavage, 7 days; vs control
Method in brief: as §1

MYC = test: Hepatic mRNA expression; type: in vivo, Sprague-Dawley rat; settings: rat liver; 250 mg/kg bw/day by gavage, 7 days; compared to the 2,4,6 TBP exposure group
[7] = rat

Oc1ccc(Br)cc1Br [2,4-DBP, 2,4-dibromophenol]
share of the total TTBP-TAZ metabolite concentrations [1]: 0.19%

Brc1c(Br)c(Br)c(CCc2c(Br)c(Br)c(Br)c(Br)c2Br)c(Br)c1Br [DBDPE, decabromodiphenyl ethane]
excreted in feces [2]: 90% | formation of 2,4,6-TBP as a result of biotransformation [3]: not formed | formation of 2,4,6-TBP as a result of biotransformation [1]: not formed

Oc1c(Br)cc(Br)cc1Br [2,4,6-TBP, 2,4,6-Tribromophenol]
relative body, liver, and thyroid weights [4]: No significant difference | TSH mRNA expression (TSH): significantly induced | THRβ mRNA expression (THRβ): significantly inhibited | RXRα mRNA expression (RXRα): significantly downregulated | RXRβ mRNA expression (RXRβ): significantly downregulated | RXRγ mRNA expression (RXRγ): significantly downregulated | PPARδ mRNA expression (PPARδ): significantly downregulated | PPARγ mRNA expression (PPARγ): significantly downregulated | LXR mRNA expression (LXR): significantly downregulated | PXR mRNA expression (PXR; rat liver, 250 mg/kg bw/day by gavage, 7 days, vs control): significantly downregulated | HOMX1 mRNA expression (HOMX1): significantly inhibited | SOD1 mRNA expression (SOD1): significantly inhibited | CAT mRNA expression (CAT): significantly inhibited | VEGF mRNA expression (VEGF): significantly inhibited | HIF1α mRNA expression (HIF1α): significantly inhibited | INFγ mRNA expression (INFγ): significantly decreased | TNFα mRNA expression (TNFα): significantly decreased | IL-6 mRNA expression (IL-6): significantly decreased | PLIN mRNA expression, fold change (PLIN): 2.4 fold | ANGPTL4 mRNA expression (ANGPTL4): significantly inhibited | LPL mRNA expression (LPL): significantly inhibited | share of the total TTBP-TAZ metabolite concentrations [1]: 87% | concentration ratio of 2,4,6-TBP to 2,4,5-TBP ([1]; metabolites of TTBP-TAZ incubation): 6.9

Oc1cc(Br)c(Br)cc1Br [2,4,5-TBP, 2,4,5-Tribromophenol]
share of the total TTBP-TAZ metabolite concentrations ([5]; pH 7.4): 12.6%

CC(C)(c1cc(Br)c(O)c(Br)c1)c1cc(Br)c(O)c(Br)c1 [TBBPA, tetrabromobisphenol A]
formation of 2,4,6-TBP as a result of biotransformation [3]: not formed | formation of 2,4,6-TBP as a result of biotransformation [1]: not formed

Brc1cc(Br)c(Oc2nc(Oc3c(Br)cc(Br)cc3Br)nc(Oc3c(Br)cc(Br)cc3Br)n2)c(Br)c1 [TTBP-TAZ, 2,4,6-tris-(2,4,6-tribromophenoxy)-1,3,5-triazine]
concentration of 2,4,6-TBP in rat blood ([6]; male, Sprague-Dawley, 7 days): 50 ± 14 μg/g lipid weight (lw) | concentration of 2,4,6-TBP in rat liver ([6]; male, Sprague-Dawley, 7 days): 270 ± 110 μg/g lipid weight (lw) | TTBP-TAZ detected in blood samples ([6]; rat): no TTBP-TAZ was detected | TTBP-TAZ detected in liver samples ([6]; rat): no TTBP-TAZ was detected | TSH mRNA expression (TSH): significantly induced | TG mRNA expression (TG): inhibition | RXRα mRNA expression (RXRα): downregulated significantly | RXRβ mRNA expression (RXRβ): downregulated significantly | RXRγ mRNA expression (RXRγ): downregulated significantly | PXR mRNA expression (PXR; rat, in vivo, 250 mg/kg/day): downregulated significantly | AhR mRNA expression, fold change compared to control (AhR): 18 fold | HOMX1 mRNA expression (HOMX1): significantly inhibited | AOX1 mRNA expression (AOX1): significantly inhibited | SOD1 mRNA expression (SOD1): significantly inhibited | CAT mRNA expression (CAT): significantly inhibited | VEGF mRNA expression (VEGF): significantly inhibited | HIF1α mRNA expression (HIF1α): significantly inhibited | MYC mRNA expression (MYC): significantly induced | INFγ mRNA expression (INFγ): significantly reduced | TNFα mRNA expression (TNFα): significantly reduced | PLIN mRNA expression, fold change (PLIN): 28 fold | ANGPTL4 mRNA expression (ANGPTL4): significantly inhibited | LPL mRNA expression (LPL): significantly inhibited | In vitro intrinsic clearance rate (CLint), depletion ([5]; microsomes): 10.3 µL/min/mg | 2,4,6-TBP formation rate ([5]; pH 7.4): 22.3 µL/min/mg | 2,4,6-TBP formation rate ([7]; Sprague-Dawley, pH 7.4): 12.8 µL/min/mg | In vitro intrinsic clearance rate (CLint), depletion ([7]; microsomes): 5.33 µL/min/mg | half-life ([3]; Sprague-Dawley, rat, liver microsomes, pH 7.4): 2.2 h | half-life ([1]; human, liver microsomes, pH 7.4): 1.1 h

COc1c(Br)cc(Br)cc1Br [2,4,6-TBA, 2,4,6-tribromoanisole]
share of the total TTBP-TAZ metabolite concentrations ([5]; pH 7.4): 0.02%
